High-throughput results: PubChem, Johns Hopkins Ion Channel Center
An excerpt weighted towards active compounds, which were near 2.9% of everything screened.
TRPC6 activator – mouse TRPC6 channel activators, primary screen, cell-based, HEK293, membrane potential dye; 310,000 tested, 0.13% active; HEK293-TRPC6 membrane potential dye fluorescence; stronger effect = higher value; B-score at 10 µM; AID 2550, 2010;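 active = B-score of the integrated fluorescence ratio above library mean plus 3 SD, and starting fluorescence ratio within library mean plus 5 SD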;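 note: higher score means more depolarization so channel activation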
Target sequence (Q61143 whole entry, looked up): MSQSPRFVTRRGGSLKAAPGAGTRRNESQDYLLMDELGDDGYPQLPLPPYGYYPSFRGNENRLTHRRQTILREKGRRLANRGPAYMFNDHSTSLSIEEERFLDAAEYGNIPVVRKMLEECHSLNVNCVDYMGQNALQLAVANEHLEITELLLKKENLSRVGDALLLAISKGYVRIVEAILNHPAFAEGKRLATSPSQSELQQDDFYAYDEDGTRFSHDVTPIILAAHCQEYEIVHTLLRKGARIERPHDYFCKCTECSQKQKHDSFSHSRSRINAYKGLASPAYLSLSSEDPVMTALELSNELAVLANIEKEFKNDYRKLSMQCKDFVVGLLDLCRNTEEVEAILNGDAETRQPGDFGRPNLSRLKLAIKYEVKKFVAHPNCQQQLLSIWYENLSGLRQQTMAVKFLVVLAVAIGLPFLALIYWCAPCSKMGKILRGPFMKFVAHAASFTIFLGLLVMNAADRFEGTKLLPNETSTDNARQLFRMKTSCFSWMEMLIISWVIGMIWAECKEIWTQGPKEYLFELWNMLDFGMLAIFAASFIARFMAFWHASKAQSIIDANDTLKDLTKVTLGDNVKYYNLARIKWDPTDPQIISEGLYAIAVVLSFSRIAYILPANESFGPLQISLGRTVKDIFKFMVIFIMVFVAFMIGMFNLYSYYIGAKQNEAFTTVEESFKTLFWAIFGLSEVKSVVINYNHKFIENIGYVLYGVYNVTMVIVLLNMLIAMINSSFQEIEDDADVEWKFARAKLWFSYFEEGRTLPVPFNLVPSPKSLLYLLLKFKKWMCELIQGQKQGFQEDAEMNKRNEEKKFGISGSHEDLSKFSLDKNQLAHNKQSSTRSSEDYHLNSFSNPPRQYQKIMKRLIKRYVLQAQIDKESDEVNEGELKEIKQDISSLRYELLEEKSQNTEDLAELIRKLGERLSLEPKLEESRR
TRPC4 potent – positive allosteric modulators of TRPC4, primary screen, cell-based, mouse TRPC4beta, HEK293 mu-opioid, Fluo-4 calcium; Short transient receptor potential channel 4 (Mus musculus), Q9QUQ5; DAMGO EC20, Fluo-4 Ca2+ flux; stronger effect = higher value; B-score at 10 µM; 310,000 tested, 0.42% active; AID 2227, 2009;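 active = B-score of calcium response area above 5 SD of library B-scores, with initial fluorescence ratio within 5 SD of library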;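 note: B-score of integrated fluorescence ratio over time as area under calcium response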
TRPC4 inh – inhibitors of mouse TRPC4 channel, primary screen, Fluo4 calcium, HEK293 TRPC4beta/mu-opioid cells | DAMGO-evoked Fluo4 calcium flux; stronger effect = lower value | B-score at 10 µM | 300,000 tested, 0.39% active;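 active = B-score over 3 SD under the library average, no early fluorescence shift, positive overall ratio signal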
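Test system – stable TRPC4beta/mu-opioid receptor HEK293 cells · Probe or stimulus – DAMGO, a submaximal dose followed by a maximal one · Dosing – one concentration per compound · Signal – Fluo4 calcium fluorescence by kinetic imaging, 5 s 1 Hz baseline · Evaluation – per-well B score of integrated baseline-normalized Fluo4 ratio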
TRPC4 act – activators of mouse TRPC4 channel, primary screen, Fluo4 calcium, HEK293 TRPC4beta/mu-opioid cells | Short transient receptor potential channel 4 (Mus musculus), Q9QUQ5 | Fluo4 calcium fluorescence; stronger effect = higher value | B-score at 10 µM | 310,000 tested, 0.49% active;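 active = B-score above 5 SD of library B-scores, and initial fluorescence ratio not above library mean plus 5 SD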;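 note: positive B-score marks a calcium rise read as TRPC4 activation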
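Material: TRPC4beta and mu-opioid receptor HEK293 stable cells | Incubation: 45 min room-temperature Fluo4 loading, 110 s read | Detection: Kinetic Fluo4 calcium fluorescence | Measure: Integrated baseline-normalised fluorescence ratio, converted to per-well B score | Benchmarks: Low control buffer alone, high control maximal DAMGO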
TRPC6 inh – mouse TRPC6 channel inhibitors, primary screen, cell-based, HEK293, membrane potential dye; Short transient receptor potential channel 6 (Mus musculus), Q61143; ACh-evoked depolarization; stronger effect = lower value; B-score at 10 µM; 310,000 tested, 1.1% active; AID 2553, 2010;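 active = B-score under library mean minus 3 SD, initial fluorescence not abnormally high, positive integrated signal ratio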;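 note: B-score derived from integrated fluorescence ratio over the kinetic read; more negative B-score means stronger inhibition of depolarization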
Kir21 inh – inhibitors of mouse Kir2.1 inward-rectifier potassium channel | HEK293-Kir2.1, FluxOR thallium flux fluorescence; stronger effect = lower value | Inward rectifier potassium channel 2 (Mus musculus), P35561 | AID 1672, 2009 | B-score at 10 µM | 310,000 tested, 0.85% active;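 active = fluorescence ratio B-score at or below minus 3 SD of library scores, with starting-brightness B-score within 2 SD, cut at about -4.2 in these data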;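 note: channel flux triggered by added potassium and thallium sulfate stimulus; B-score of peak minus minimum fluorescence over baseline after thallium stimulus; more negative B-score means stronger Kir2.1 block with less thallium influx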
TRPC4 spec 2 – mouse TRPC4 off-target activity of TRPC6 inhibitors, second screen | shares compounds with TRPC6 inh | HEK293 TRPC4/MOR, membrane potential dye fluorescence; channel activated by saturating DAMGO dose | inhibition, % at 10 µM | 920 tested, 42% active;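 active = compounds whose fluorescence signal differed from control wells by over 3 SD, either direction, in both duplicate plates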
TRPC4 spec – mouse TRPC4 modulation by TRPC6 hits, confirmation, selectivity assay for TRPC6 inhibitor project, cell-based, HEK293 TRPC4/mu-opioid, membrane potential dye | AID 2777, 2010 | shares compounds with TRPC6 inh | activity change, negative = inhibition, % at 10 µM | 920 tested, 61% active | membrane potential fluorescence;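 active = rise or fall in signal beyond 3 SD of buffer-only wells in both replicate plates, either sign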;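 note: integrated kinetic ratio of fluorescence range over baseline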
HEK293 MPD ctr 2-1 – nonspecific membrane potential effects, parental HEK293, confirmation, counter-screen for TRPC6 inhibitor project, cell-based, second counter screen. shares compounds with TRPC6 inh. parental HEK293 membrane potential dye fluorescence; maximal acetylcholine challenge after compound addition. signal change vs control, % at 10 µM. 920 tested, 31% active;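 active = membrane potential signal moving either way by over 3 SD of the maximum-effect control, in both duplicate plates, meaning non-specific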
HEK293 MPD ctr-1 – membrane potential modulation in parental HEK293, confirmation, counter-screen for TRPC6 inhibitor project, cell-based | shares compounds with TRPC6 inh | parental HEK293 membrane potential dye fluorescence | membrane potential signal change, % at 10 µM | 920 tested, 60% active;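 active = membrane potential signal shifting up or down by more than 3 SD of buffer-only wells, on both duplicate plates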
HEK293 MPD ctr-2 – parental HEK293 membrane potential modulation, confirmation, counter-screen for TRPC6 modulator project, cell-based | shares compounds with TRPC6 inh | membrane potential dye fluorescence | membrane potential signal change, % at 10 µM | 2,400 tested, 51% active | AID 488924, 2010;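 active = membrane potential signal moves up or down beyond 5 SD from buffer-only wells, on both duplicate plates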
HEK293 MPD ctr 2-2 – second check of TRPC6 modulator effects in parental HEK293 cells. shares compounds with TRPC6 inh. membrane potential dye fluorescence; after compound, maximal acetylcholine stimulation. inhibition, % at 10 µM. 2,400 tested, 14% active. AID 488926;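 active = membrane potential signal drops by more than 5 SD from the mean control signal, in both duplicate plates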;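 note: plate controls were acetylcholine ECmax control wells for no effect and buffer only wells for full effect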
TRPC4 ctr mod – TRPC4 modulation by TRPC6 hit compounds, confirmation, selectivity assay for TRPC6 modulator project, cell-based, HEK293 TRPC4/mu-opioid, membrane potential dye, mouse. shares compounds with TRPC6 inh. membrane potential fluorescence. percent change from control (negative = decrease, positive = increase), % at 10 µM. 2,400 tested, 69% active. AID 488927, 2010;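 active = membrane potential signal moved up or down beyond 5 SD of buffer control wells, in both duplicate plates, actives on both sides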;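 note: plate controls were assay buffer wells for no effect and DAMGO maximal-effect wells for full effect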
TRPC4 ctr inh 2 – second selectivity test of TRPC6 modulators against mouse TRPC4; shares compounds with TRPC6 inh; HEK293 TRPC4/mu-opioid, membrane potential dye fluorescence; stimulated with maximal-effect DAMGO; inhibition, % at 10 µM; 2,400 tested, 55% active; AID 488928;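 active = drop in membrane potential signal beyond 5 SD of the control wells in both duplicate plates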;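 note: TRPC4 counter screen for TRPC6 hits run under conditions tuned for TRPC6 not TRPC4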
TRPC6 block conf – mouse TRPC6 channel inhibitors, confirmation, HEK293 cells, membrane potential dye, duplicate; shares compounds with TRPC6 inh; ACh-evoked depolarization; inhibition, % at 10 µM; 3,300 tested, 43% active;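 active = fluorescence ratio falls more than 5 SD below the full-stimulation control mean, in both duplicate runs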;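 note: integrated fluorescence ratio of peak minus minimum over baseline after agonist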
TRPC6 act conf – mouse TRPC6 channel activators, confirmation, HEK293 cells, membrane potential dye, duplicate | shares compounds with TRPC6 inh | HEK293-TRPC6 membrane potential dye fluorescence, FDSS | activation, % at 10 µM | 2,800 tested, 11% active;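 active = ratio signal rise beyond 5 SD above unstimulated control wells' mean, seen in both duplicate runs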;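 note: plate controls were buffer EC0 wells for no effect and acetylcholine ECmax response for full effect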
* marks the source's active call; other numbers are inactive results; ! = a repeat was not active.

What do the screens show for `CCN(CC)CC#CCOC(=O)C(O)(c1ccccc1)C1CCCCC1` (centres undefined)?
TRPC6 activator: inactive; TRPC4 potent: inactive; TRPC4 inh: inactive; TRPC4 act: inactive; TRPC6 inh: -6.4*; Kir21 inh: -1.1; HEK293 MPD ctr-2: 121%*; HEK293 MPD ctr 2-2: 97%*; TRPC4 ctr mod: 26%*; TRPC4 ctr inh 2: inactive; TRPC6 block conf: 81%*

Results for CCN1CCN(c2c(Cl)cccc2NC(=O)c2ccc3nsnc3c2)CC1 ?
TRPC6 activator: inactive; TRPC4 potent: 19*; TRPC4 inh: inactive; TRPC4 act: 63*; TRPC6 inh: -9.6*; Kir21 inh: 0.82; HEK293 MPD ctr-2: -206%*; HEK293 MPD ctr 2-2: inactive; TRPC4 ctr mod: -36%*; TRPC4 ctr inh 2: 64%*; TRPC6 block conf: 48%*; TRPC6 act conf: inactive

How did Cc1ccccc1-c1nc(P(=O)(c2ccccc2)c2ccccc2)c(N2CCOCC2)o1 do in these assays?
TRPC6 activator: inactive; TRPC4 potent: inactive; TRPC4 inh: inactive; TRPC4 act: inactive; TRPC6 inh: inactive; Kir21 inh: 0.18

Results for COc1ccc(S(=O)(=O)N2CC(C)OC(C)C2)cc1C(=O)N1CCCCC1 (centres undefined) ?
TRPC6 activator: inactive; TRPC4 potent: inactive; TRPC4 inh: inactive; TRPC4 act: inactive; TRPC6 inh: inactive; Kir21 inh: -0.84

Results for O=C(NCCCN1CCOCC1)c1cc2c([nH]c3ccccc32)c(-c2cccc(Br)c2)n1 ?
TRPC6 activator: inactive; TRPC4 potent: inactive; TRPC4 inh: inactive; TRPC4 act: inactive; TRPC6 inh: -8.8*; Kir21 inh: -0.14; TRPC4 spec 2: inactive; TRPC4 spec: inactive; HEK293 MPD ctr 2-1: inactive; HEK293 MPD ctr-1: inactive; TRPC6 block conf: 54%*; TRPC6 act conf: inactive

How did CC(NC(=S)N1CCOCC1)c1ccccc1 (centres undefined) do in these assays?
TRPC6 activator: inactive; TRPC4 potent: inactive; TRPC4 inh: inactive; TRPC4 act: inactive; TRPC6 inh: inactive; Kir21 inh: -2.5

What do the screens show for `CCn1cc(C(=O)NCCCOC)c(=O)c2cc(S(=O)(=O)N(C)C)ccc21`?
TRPC6 activator: inactive; TRPC4 potent: inactive; TRPC4 inh: inactive; TRPC4 act: inactive; TRPC6 inh: inactive; Kir21 inh: -0.7

What do the screens show for `O=C(NCC(=O)N1CCOCC1)c1ccc(Cl)cc1`?
TRPC6 activator: inactive; TRPC4 potent: inactive; TRPC4 inh: inactive; TRPC4 act: inactive; TRPC6 inh: -9.1*; Kir21 inh: 0.57; HEK293 MPD ctr-2: inactive; HEK293 MPD ctr 2-2: inactive; TRPC4 ctr mod: inactive; TRPC4 ctr inh 2: inactive; TRPC6 block conf: inactive; TRPC6 act conf: inactive

How did O=C1N/C(=N\S(=O)(=O)c2ccccc2)S/C1=C\c1cc([N+](=O)[O-])ccc1O do in these assays?
TRPC6 activator: 27*; TRPC4 potent: inactive; TRPC4 inh: inactive; TRPC4 act: inactive; TRPC6 inh: inactive; Kir21 inh: -1.6; HEK293 MPD ctr-2: 249%*; HEK293 MPD ctr 2-2: inactive; TRPC4 ctr mod: 46%*; TRPC4 ctr inh 2: inactive; TRPC6 block conf: inactive; TRPC6 act conf: 160%*

How did COc1ccc(-c2cn3cc([N+](=O)[O-])ccc3n2)cc1OC do in these assays?
TRPC6 activator: inactive; TRPC4 potent: inactive; TRPC4 inh: inactive; TRPC4 act: inactive; TRPC6 inh: -5*; Kir21 inh: 0.24; HEK293 MPD ctr-2: -111%*; HEK293 MPD ctr 2-2: inactive; TRPC4 ctr mod: -22%*; TRPC4 ctr inh 2: 30%*; TRPC6 block conf: inactive; TRPC6 act conf: inactive

Results for O=C(NC(=S)N1CCCCC1)C12CC3CC(CC(C3)C1)C2 ?
TRPC6 activator: inactive; TRPC4 potent: inactive; TRPC4 inh: inactive; TRPC4 act: inactive; TRPC6 inh: inactive; Kir21 inh: -2.7
